Laboratory results from ChEMBL document CHEMBL1137378, “Antibacterial agent discovery using thymidylate synthase biolibrary screening” (J Med Chem, 2006).
Values after ≈ are worked out from the molar mass of the structure shown.

How the values were obtained:
Vero [1] = test: Cytotoxicity against Vero cells measured as percent of cell growth at 6.25 mg/L relative to control by MTT assay; format: functional, Chlorocebus sabaeus
Method in brief: (§1)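 VERO cells grown in MEM with 5% heat-inactivated (56 °C, 30 min) FCS, penicillin, streptomycin and L-glutamine. Cultures were watched for 2 days and live cells counted. Cells were then exposed to increasing compound concentrations; wells with cells only served as control. After 24 h, mitochondrial dehydrogenase activity was read by MTT. Trypan blue exclusion was also run.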

Listeria monocytogenes [2] = test: Antibacterial activity against Listeria monocytogenes 7; format: functional
Method in brief: (§2)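 Wild-type strain panel (18 Gram-positive and Gram-negative strains). Bacteria grown in Mueller-Hinton broth at 37 °C for 24 h. Exponentially growing cultures diluted in sterile liquid medium to a final inoculum of about 1 × 10⁴ CFU/mL, then exposed to increasing compound concentrations. MIC taken as the lowest concentration with no evident bacterial growth.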

Streptococcus = test: Antibacterial activity against Streptococcus 42; format: functional; method in brief: as §2
Escherichia coli [3] = test: Antibacterial activity against Escherichia coli 292; format: functional; method in brief: as §2
Vero [4] = test: Cytotoxicity against Vero cells measured as percent of cell growth at 12.05 mg/L relative to control by MTT assay; format: functional, Chlorocebus sabaeus; method in brief: as §1
Listeria monocytogenes [5] = test: Antibacterial activity against Listeria monocytogenes 3; format: functional; method in brief: as §2
Escherichia coli [6] = test: Antibacterial activity against Escherichia coli 256; format: functional; method in brief: as §2
Staphylococcus aureus [7] = test: Antibacterial activity against Staphylococcus aureus ATCC 29213; format: functional; method in brief: as §2
Thymidylate synthase [8] = biological target: T1, Thymidylate synthase (Cryptococcus neoformans var. neoformans B-3501A, UniProt P0CS13); test: Inhibition of Cryptococcus neoformans thymidylate synthase
T1 sequence (P0CS13 whole entry): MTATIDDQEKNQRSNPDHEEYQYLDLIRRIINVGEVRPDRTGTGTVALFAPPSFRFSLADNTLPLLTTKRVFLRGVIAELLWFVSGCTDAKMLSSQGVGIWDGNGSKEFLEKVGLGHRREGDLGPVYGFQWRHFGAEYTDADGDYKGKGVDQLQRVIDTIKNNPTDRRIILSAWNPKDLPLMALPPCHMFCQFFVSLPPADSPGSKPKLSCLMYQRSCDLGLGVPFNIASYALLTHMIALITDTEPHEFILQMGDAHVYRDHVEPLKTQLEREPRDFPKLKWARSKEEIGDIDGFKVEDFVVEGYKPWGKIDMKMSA

Vero [9] = test: Cytotoxicity against Vero cells measured as percent of cell growth at 1.56 mg/L relative to control by MTT assay; format: functional, Chlorocebus sabaeus; method in brief: as §1
Homo sapiens = species: Homo sapiens; test: Selectivity Index, Ki for human dihydrofolate reductase/Ki for human thymidylate synthase
Staphylococcus aureus [10] = test: Antibacterial activity against Staphylococcus aureus 343; format: functional; method in brief: as §2
Listeria monocytogenes [11] = test: Antibacterial activity against Listeria monocytogenes 8; format: functional; method in brief: as §2
[12] = Specificity Index, Ki for human thymidylate synthase/Ki for Escherichia coli thymidylate synthase
Listeria monocytogenes [13] = test: Antibacterial activity against Listeria monocytogenes ATCC 4428; format: functional; method in brief: as §2
[14] = system: Staphylococcus saprophyticus; test: Antibacterial activity against Staphylococcus saprophyticus ATCC 15305; format: functional; method in brief: as §2
Vero [15] = test: Cytotoxicity against Vero cells measured as percent of cell growth at 3.12 mg/L relative to control by MTT assay; format: functional, Chlorocebus sabaeus; method in brief: as §1
[16] = system: Staphylococcus haemolyticus; test: Antibacterial activity against Staphylococcus haemolyticus ATCC 2997; format: functional; method in brief: as §2
Dihydrofolate reductase = biological target: T2, Dihydrofolate reductase (Homo sapiens, UniProt P00374); test: Inhibition of human dihydrofolate reductase
T2 sequence (P00374 whole entry): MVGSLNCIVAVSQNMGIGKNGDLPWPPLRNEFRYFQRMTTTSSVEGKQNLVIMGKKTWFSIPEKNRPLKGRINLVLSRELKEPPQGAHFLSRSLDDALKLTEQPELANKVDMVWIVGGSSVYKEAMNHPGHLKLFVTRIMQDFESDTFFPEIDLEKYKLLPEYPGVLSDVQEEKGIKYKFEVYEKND
Method in brief: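 Purified human DHFR assayed spectrophotometrically at 25 °C by the fall in A340 on DHF reduction. Ki from steady-state kinetics.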

Citrobacter = test: Antibacterial activity against Citrobacter 224; format: functional; method in brief: as §2
Listeria monocytogenes [17] = test: Antibacterial activity against Listeria monocytogenes 5; format: functional; method in brief: as §2
Staphylococcus aureus [18] = test: Antibacterial activity against Staphylococcus aureus 341; format: functional; method in brief: as §2
Vero [19] = test: Cytotoxicity against Vero cells measured as percent of cell growth at 50 mg/L relative to control by MTT assay; format: functional, Chlorocebus sabaeus; method in brief: as §1
[20] = Specificity Index, Ki for human thymidylate synthase/Ki for Cryptococcus neoformans thymidylate synthase
Method in brief: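 Specificity index is Ki of hTS divided by Ki of the pathogen TS (LcTS, EcTS or CnTS). Each enzyme was purified to >95% and assayed spectrophotometrically at 340 nm, 20 °C. Buffer was TES 50 mM pH 7.4 with MgCl2, formaldehyde, EDTA and 2-mercaptoethanol, plus dUMP 100 µM, mTHF 140 µM and enzyme 0.07 µM.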

Thymidylate synthase [21] = biological target: Thymidylate synthase (Escherichia coli, UniProt C3SWJ7); test: Inhibition of Escherichia coli thymidylate synthase
Chain of Thymidylate synthase (Escherichia coli, UniProt C3SWJ7) (C3SWJ7 whole entry): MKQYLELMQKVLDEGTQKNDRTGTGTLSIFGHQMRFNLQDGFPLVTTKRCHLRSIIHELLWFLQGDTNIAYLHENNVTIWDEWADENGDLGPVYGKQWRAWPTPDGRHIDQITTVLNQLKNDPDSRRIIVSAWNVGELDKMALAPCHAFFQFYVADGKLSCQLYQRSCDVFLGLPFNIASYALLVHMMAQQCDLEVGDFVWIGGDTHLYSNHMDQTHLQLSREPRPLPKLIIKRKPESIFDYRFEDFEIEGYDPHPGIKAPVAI

Staphylococcus aureus [22] = test: Antibacterial activity against Staphylococcus aureus K28; format: functional; method in brief: as §2
Enterococcus faecalis = test: Antibacterial activity against Enterococcus faecalis ATCCC29212; format: functional; method in brief: as §2
[23] = Specificity Index, Ki for human thymidylate synthase/Ki for Lactobacillus casei thymidylate synthase
Vero [24] = test: Cytotoxicity against Vero cells measured as percent of cell growth at 25 mg/L relative to control by MTT assay; format: functional, Chlorocebus sabaeus; method in brief: as §1
Listeria monocytogenes [25] = test: Antibacterial activity against Listeria monocytogenes 4; format: functional; method in brief: as §2
Listeria monocytogenes [26] = test: Antibacterial activity against Listeria monocytogenes 6; format: functional; method in brief: as §2

O=C1OC(c2ccc(O)c(Br)c2)(c2ccc(O)c(Br)c2)c2ccc(Cl)c3cccc1c23
Activity (Vero [1]): 97%
MIC (Listeria monocytogenes [2]): 2.5 µg/mL (≈ 4.46 µM)
MIC (Streptococcus): 1 µg/mL (≈ 1.78 µM)
MIC (Escherichia coli [3]): > 25 µg/mL
Activity (Vero [4]): 97%
MIC (Listeria monocytogenes [5]): 5 µg/mL (≈ 8.92 µM)
MIC (Escherichia coli [6]): > 25 µg/mL
MIC (Staphylococcus aureus [7]): 2.5 µg/mL (≈ 4.46 µM)
Ki (Thymidylate synthase [8]): 4.1 µM
Activity (Vero [9]): 96%
Selectivity index (Homo sapiens): < 0.05
MIC (Staphylococcus aureus [10]): 1 µg/mL (≈ 1.78 µM)
MIC (Listeria monocytogenes [11]): 5 µg/mL (≈ 8.92 µM)
Ratio Ki [12]: > 60
MIC (Listeria monocytogenes [13]): 1 µg/mL (≈ 1.78 µM)
MIC [14]: 1 µg/mL (≈ 1.78 µM)
Activity (Vero [15]): 95%
MIC [16]: 5 µg/mL (≈ 8.92 µM)
Ki (Dihydrofolate reductase): 13 µM
MIC (Citrobacter): > 25 µg/mL
MIC (Listeria monocytogenes [17]): 5 µg/mL (≈ 8.92 µM)
MIC (Staphylococcus aureus [18]): 2.5 µg/mL (≈ 4.46 µM)
Activity (Vero [19]): 61%
Ratio Ki [20]: > 60
Ki (Thymidylate synthase [21]): 4.1 µM
MIC (Staphylococcus aureus [22]): 2.5 µg/mL (≈ 4.46 µM)
MIC (Enterococcus faecalis): 5 µg/mL (≈ 8.92 µM)
Ratio Ki [23]: > 306
Activity (Vero [24]): 85%
MIC (Listeria monocytogenes [25]): 2.5 µg/mL (≈ 4.46 µM)
MIC (Listeria monocytogenes [26]): 2.5 µg/mL (≈ 4.46 µM)
